The source of these data is the RNAGym collection of RNA variant scans (doi:10.1038/nmeth.2970).

The chains are these.
B1: NELF-E aptamer (parent)
chain: CCCAACGACUGCCGAGCGAGAUUACGCUUGAGCGCCCCACUGAGGAUGCCCACGGGCGAUUGGGGCACGG

The data set covers variants of B1. The experiment in a line: HiTS-RAP. Conditions: with NELF-E (Drosophila). The procedure, abridged: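 Kd came from weighted Hill fits to the first binding curve, with intensities normalised to sequencing intensity and averaged per sequence, keeping only fits whose variance was below 1,000,000. That curve was imaged on an Illumina GAIIx flowcell, where sequenced aptamer DNA templates with a T7 promoter and ter site had been transcribed in situ by T7 RNA polymerase and halted by GST-Tus (30 minutes, 37°C). Before each image, clusters equilibrated for 30 minutes at room temperature with NELF-E-mOrange at 0.064 to 1000 nM in HEPES binding buffer.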
For C13G U22C, the Kd (commonly the free concentration of one partner at which half of the binding sites on the other are occupied at equilibrium, for simple one-to-one binding) is 4.85 nM. For the variant G11U G20U, the Kd worked out at 7.02 nM. With G11U G20A, the Kd came to 5.7 nM. On to C13G C38U, for which the Kd is 6.55 nM. To C13G C49U belongs 31.9 nM; to C12G C36U, 7.29 nM; to C13U G64A, 8.04 nM. Turning to C12G A21U, the Kd worked out at 6.04 nM.

On to C12G A21G, for which the Kd is 7.12 nM. On to C12G A59G, for which the Kd was 57.4 nM. Take C13G A46G: the Kd is 47.3 nM. Consider C13G A46U, for which the Kd was determined as 87.3 nM. Then C12G A15U, with 6.36 nM; and C12G A15G, with 6.14 nM. As for C13A U22G, the Kd was 5.85 nM. Then C13G G14A, with 6.02 nM; and C13G G14C, with 7.7 nM; and C13G G14U, with 5.85 nM. As to C13U U29G, the Kd amounted to 5.14 nM.

C12G C25G: the Kd was found to be 4.47 nM. To C13G G42U belongs 5.35 nM; to C13G G42A, 49 nM; to G14A A52G, 4.13 nM. To C12U U23G belongs 5.04 nM. Regarding C12U A19G, the Kd came to 5.36 nM.

For C12G A43G, the Kd was determined as 26.1 nM. To C13G A31U belongs 5.78 nM.

Take C13G A31G: the Kd was found to be 7.08 nM. Then G14A C17U, with 5.62 nM. Turning to G14A C17G, the Kd is 5.98 nM. To C13U A39U belongs 20.4 nM. As for C13U A39G, the equilibrium dissociation constant (Kd) came to 7.82 nM. To G14A U29G belongs 5.42 nM; to G14A U29A, 4.86 nM. Consider G14A U29C, for which the Kd was found to be 4.73 nM. Then G11U G63A, with 19.4 nM; and G11U G63U, with 8.25 nM. With C13G G30U, the Kd came to 6.03 nM. To C13G G30A belongs 4.93 nM. In the case of C12G U29G, the Kd turned out to be 5.61 nM.

Turning to C12G U29C, the Kd was 6.33 nM. To C12G U29A belongs 5.65 nM; to G11U G30A, 5.79 nM; to G11U C51U, 6.67 nM. To G11U C27U belongs 4.86 nM. Consider C13G A52G, for which the Kd worked out at 4.96 nM. Then C13G A52U, with 16.9 nM. To C13U A19G belongs 6.42 nM; to C13U A19U, 5 nM; to G11U U41G, 6.22 nM. To G14A A21G belongs 6.08 nM; to C12G C17G, 5.66 nM. Turning to C12G C17U, the Kd was 7.01 nM. Consider C12G G56U, for which the Kd turned out to be 6.08 nM. C12U U41G: the Kd is 6.2 nM. To G14A A31G belongs 5.95 nM; to C12A U22G, 4.37 nM.

With C13G C57U, the Kd stood at 6.43 nM. To C12G G65U belongs 8.23 nM; to C13G C37U, 10.3 nM; to C13G C37A, 21.7 nM. To C13G C37G belongs 6.46 nM; to C12G U41G, 5.67 nM. Then C13U G20U, with 7.13 nM. As for C12U G14U, the Kd worked out at 8.16 nM. Then G14U A24G, with 6.51 nM; and G14A A19U, with 4.56 nM.

For G14A A19G, the Kd turned out to be 5.88 nM. On to C13G G55U, for which the Kd stood at 7.38 nM.

Turning to C13G G55C, the Kd stood at 7.94 nM. In the case of C13G G55A, the Kd amounted to 6.77 nM.

In the case of C12G A67G, the equilibrium dissociation constant (Kd) came out at 6.86 nM. With C12G A67U, the Kd was 7.12 nM. Then G14A G63A, with 12 nM; and C13A, with 5.28 nM; and C13U, with 4.41 nM.

On to C13G, for which the Kd was 4.88 nM. Then G11U G42A, with 55.9 nM; and C13G C50U, with 14.7 nM; and C12U U29G, with 5.46 nM.

For G14A A43G, the Kd was determined as 9.58 nM. Then C13U A52U, with 10.1 nM; and C13U A52G, with 3.79 nM; and C13U G34A, with 6.99 nM.

Regarding C12G G55A, the Kd turned out to be 7.66 nM. To C12G G55U belongs 8.9 nM.

Take C12G U28G: the Kd was determined as 8.85 nM.

In the case of C12G U28A, the Kd is 6.47 nM. Then C12G U28C, with 8.42 nM; and C13U G16U, with 6.59 nM. Then C12U C17G, with 6.2 nM; and G11U G62A, with 19.7 nM. Then C12G C40U, with 126 nM. With C13G U29C, the Kd was determined as 4.94 nM. Then C13G U29G, with 4.95 nM.

As for C13G U29A, the Kd was 4.9 nM.

Turning to C12G G54A, the Kd turned out to be 18.2 nM. To C13G G16U belongs 6.25 nM; to C13G G16A, 6.87 nM. Then G11U C57U, with 6.12 nM. With C12G G26A, the Kd stood at 4.12 nM.

C12G G26U: the Kd is 5.65 nM. Then G14A G20U, with 5.9 nM. As to C13G G45U, the Kd came out at 6.75 nM. Then C13G A43U, with 27.8 nM. With C13G A43G, the Kd was 15.3 nM. Then G11U U29C, with 6.7 nM; and G11U U29G, with 6 nM; and G11U U29A, with 5.62 nM. Turning to G11U G16A, the Kd was determined as 6.06 nM. Then G11U G16U, with 6.7 nM. Then C12G G62U, with 10.8 nM; and G11U C25G, with 4.89 nM; and C13G G48U, with 6.97 nM. Then C13G G48A, with 11 nM; and C13G G62A, with 32.4 nM. For the variant C13G G62U, the Kd was 7.22 nM.

Consider G14U A52U, for which the Kd is 15.8 nM.

In the case of G14U A67G, the Kd amounted to 6.8 nM.

Take C12A A24G: the Kd came to 5.99 nM.

Take C13G U60C: the Kd turned out to be 8.4 nM. To C13G U60G belongs 5.12 nM. Consider C12G U22C, for which the Kd turned out to be 6.9 nM. In the case of C12G U22G, the Kd was found to be 5.79 nM. To C13U G26A belongs 4.43 nM; to C13U C57U, 4.06 nM; to G11U G54A, 14.1 nM. To G14A G18A belongs 5.3 nM; to C12G C33U, 6 nM. Then C12U G34A, with 5.3 nM. For the variant C13G G56U, the Kd is 4.87 nM.

On to C13G G56A, for which the Kd was determined as 6.97 nM. Then C12G U61A, with 39.1 nM. Then C13U A31G, with 5.17 nM. To G14A U41G belongs 5.69 nM; to G14A A15C, 4.43 nM. In the case of G14A A15G, the Kd stood at 6.1 nM.

Consider G14A A15U, for which the Kd was found to be 5.39 nM. Then G11U G56A, with 10.8 nM; and C13G U28C, with 8.82 nM; and C13G U28G, with 6.99 nM. To C13G U28A belongs 4.22 nM; to G11U U28C, 9.24 nM; to C12A C13G, 5.33 nM. Then C13G U23A, with 5.32 nM.

Take C13G U23G: the Kd came out at 5.29 nM. For C13G U23C, the Kd amounted to 5.7 nM. Then G14A G55U, with 8.79 nM; and C13G G54U, with 7.78 nM; and C13G G54A, with 13.8 nM. Turning to C13G U61A, the Kd turned out to be 38.3 nM. Take C13G U61C: the Kd was 73.4 nM. Then C13G U61G, with 7.74 nM; and G14A C53U, with 4.16 nM. As for G14A A39G, the Kd was determined as 9.46 nM.

In the case of G14A A39U, the Kd worked out at 31 nM.

For C13U U22G, the Kd is 5.14 nM.

Consider C13G G32A, for which the Kd is 4.64 nM.

As for C12U U22G, the Kd was determined as 5.99 nM. Turning to C12U G16U, the Kd is 5.76 nM.

With C12G G48A, the Kd turned out to be 9.02 nM. To C13G C27U belongs 4.45 nM. For the variant C12U A39G, the Kd was determined as 6.76 nM. Then C12G U23C, with 3.97 nM; and C12G U23G, with 5.85 nM; and C13G C36U, with 7.49 nM. Then C13G C36G, with 6.08 nM.
